PGC1a acetyl inh – modulators of PGC1a acetylation | U2OS PGC1a acetylation, AlphaScreen anti-acetyl-lysine; with virally co-expressed GCN5 acetyltransferase | inhibition, % at 15.6 µM | hit rate 0.17% among 350,000 | AID 651687;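 active = every replicate shows inhibition of at least 40%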;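 also: 0% = neutral control wells and 100% = positive control wells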
CASP6 VEID inh – blocks human caspase-6 cleavage activity; P55212; purified caspase-6, Z-VEID-R110 cleavage fluorescence; inhibition, % at 12.5 µM; hit rate 0.53% among 350,000; AID 686996;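 active = mean inhibition across replicates at least about 35%, with every replicate also reaching that limit, limit read from the data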;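 also: 0% = median of neutral control wells and 100% = no fluorescence left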
Target sequence (P55212 24-179 limits assumed): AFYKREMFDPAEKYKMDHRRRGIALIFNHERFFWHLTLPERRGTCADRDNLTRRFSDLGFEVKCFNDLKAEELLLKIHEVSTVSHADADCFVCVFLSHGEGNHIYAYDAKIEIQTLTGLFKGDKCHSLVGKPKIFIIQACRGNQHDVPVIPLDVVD
Target sequence (P55212 194-293 limits assumed): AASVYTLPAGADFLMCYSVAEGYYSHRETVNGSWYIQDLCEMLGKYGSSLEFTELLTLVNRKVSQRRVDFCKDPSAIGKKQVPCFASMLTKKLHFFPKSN
rRNA inh HTS – inhibitors of bacterial rRNA selective over humanized ribosomes; E. coli WT GFP vs humanized-ribosome RFP mutants, fluorescence, 24 h; active compounds read low; DMSO median 0, no signal -100; GFP signal change (wild-type ribosome), % (test concentration not listed); hit rate 1.6% among 350,000;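 active = significant combined selectivity score with lowered wild-type GFP, culture density cut under 30%, mutant RFP and density less affected; inactive = any of these conditions unmet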
S100A4 inh HTS – S100A4-myosin IIA interaction inhibition; AID 652163; S100A4/TAMRA-MyoIIA peptide fluorescence polarization; inhibition, % at 10.7 µM; hit rate 0.14% among 360,000;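 active = mean inhibition of at least 70% across replicates, with every replicate also reaching that level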
Target sequence (P26447 whole entry, looked up): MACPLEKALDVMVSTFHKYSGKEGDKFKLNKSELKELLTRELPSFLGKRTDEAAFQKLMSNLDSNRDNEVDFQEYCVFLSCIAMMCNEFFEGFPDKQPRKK
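assay system = human S100A4 monomer with TAMRA-labelled myosin IIA peptide | also added = labelled myosin peptide probe, 5 nM | incubation = 5 min between mix addition and reading | control set = DMSO and TFP controls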
ARNT TACC3 PPI – disrupts binding between human ARNT and TACC3; Q9Y6A5; AlphaScreen His-ARNT PAS-B/GST-TACC3 binding, luminescence; TACC3 fragment carries E629A point mutation; inhibition, % at 9.99 µM; hit rate 0.66% among 390,000;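 active = mean inhibition of replicates at least 50% and at least half of replicates each reaching 50%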;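 also: 0% = complete ARNT plus TACC3 wells and 100% = ARNT alone without TACC3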
ERAP1 HTS inh – blocks human ERAP1 aminopeptidase activity; hit rate 0.15% among 340,000; Q9NZ08; recombinant ERAP1, Leu-AMC fluorescence, 60 min; inhibition, % at 10.7 µM;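 active = mean replicate inhibition of at least 30%, or all replicates individually reaching that 30% level; inactive = mean below 30% and not every replicate reaching it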;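 also: 0% = neutral control wells and 100% = L-leucinethiol positive control wells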
AlphaScreen ctr – interferes with AlphaScreen signal, flagging false ARNT-TACC3 hits; shares compounds with ARNT TACC3 PPI; His-ARNT PASB-GST AlphaScreen artifact counter-screen, luminescence; AC50, µM (titrated, usually from 68 µM), inactives show top-dose activity change, negative = signal decrease; hit rate 50% among 1,200;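 active = every separate test run was called active for a drop in luminescence, with AC50 within twice the top valid dose, actives reach about 71 µM in these data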
Numbers without * were called inactive. A selection: hits, their analogues and other compounds. The true share with any hit is near 2.4%.

Cc1ccc(NS(=O)(=O)c2ccc3c(c2)NC(=O)CCS3)c(Cl)c1 was read as PGC1a acetyl inh -8, CASP6 VEID inh 7, rRNA inh HTS -1, S100A4 inh HTS 4, ARNT TACC3 PPI -8 and ERAP1 HTS inh -4.
For COc1ccc2c3c(n(C)c2c1)[C@@H](CO)N(C(=O)Nc1ccccc1F)CC31CN(C(=O)c2ccccc2)C1 the results were PGC1a acetyl inh 10, CASP6 VEID inh -1, rRNA inh HTS -6, S100A4 inh HTS -1 and ERAP1 HTS inh -3.
CNc1nc(C(=O)O)nc(N2CCOCC2)n1 was read as PGC1a acetyl inh 4, CASP6 VEID inh -1, rRNA inh HTS 12, S100A4 inh HTS 7, ARNT TACC3 PPI 56*, ERAP1 HTS inh 0 and AlphaScreen ctr -31%.
Screening CC(=O)N(C)C[C@@H]1[C@H](c2ccc(-c3cccc(C#N)c3)cc2)[C@H](CO)N1C(C)=O returned CASP6 VEID inh -1, rRNA inh HTS -3, S100A4 inh HTS 1 and ERAP1 HTS inh -1.
Screening C[C@@H]1CN([C@@H](C)CO)C(=O)Cc2cc(NC(=O)Nc3cccc4ccccc34)ccc2O[C@H]1CN(C)Cc1ccc(Oc2ccccc2)cc1 returned PGC1a acetyl inh -13, CASP6 VEID inh -3, rRNA inh HTS 0, S100A4 inh HTS 0, ARNT TACC3 PPI 72*, ERAP1 HTS inh -2 and AlphaScreen ctr 14µM*.
For Cc1nc2ncccn2c1-c1csc(Nc2ccc(O)cc2)n1 the results were PGC1a acetyl inh -7, CASP6 VEID inh 6, rRNA inh HTS -15, S100A4 inh HTS -1, ARNT TACC3 PPI 68*, ERAP1 HTS inh 13 and AlphaScreen ctr 22µM*.
Screening O=C(NCCCn1ccnc1)C(=O)NCC(c1ccco1)N1CCN(c2ccccc2)CC1 (stereo not drawn) returned PGC1a acetyl inh -1, CASP6 VEID inh -20, rRNA inh HTS 0, S100A4 inh HTS 0, ARNT TACC3 PPI 45*, ERAP1 HTS inh -4 and AlphaScreen ctr -13%.
For C#CCOCCOCCOCCNc1nc(N2CCN(C(=O)C([C@@H](C)O)n3cc([C@@H](N)CCCCN)nn3)CC2)nc(N2CCN(C(=O)C([C@@H](C)O)n3cc([C@@H](N)CCCCN)nn3)CC2)n1 (stereo partly drawn) the results were PGC1a acetyl inh 2, CASP6 VEID inh -214, rRNA inh HTS 9, S100A4 inh HTS 16, ARNT TACC3 PPI 60*, ERAP1 HTS inh -5 and AlphaScreen ctr 0%.
For CCOC(=O)C1(CC2CCCCO2)CCN(C(=O)Nc2ccc3c(c2)OCO3)CC1 (stereo not drawn) the results were CASP6 VEID inh 0, rRNA inh HTS -2, S100A4 inh HTS 8, ARNT TACC3 PPI -8 and ERAP1 HTS inh -1.
`O=C(CC(=O)N/N=C/c1ccccc1O)NCc1cccnc1` gave PGC1a acetyl inh 4, CASP6 VEID inh -3, rRNA inh HTS -5, S100A4 inh HTS 1, ARNT TACC3 PPI 48*, ERAP1 HTS inh -3 and AlphaScreen ctr -19%.
Screening CC(=O)N1CC2(C1)[C@H](c1ccc(-c3cccc(F)c3)cc1)[C@@H](CO)N2CC1CC1 returned PGC1a acetyl inh 2, CASP6 VEID inh 0, rRNA inh HTS -6, S100A4 inh HTS 0 and ERAP1 HTS inh 6.
`C[C@@H]1CN([C@H](C)CO)C(=O)c2ccccc2-c2ccccc2CO[C@@H]1CN(C)C(=O)c1ccccc1` gave PGC1a acetyl inh -2, CASP6 VEID inh -3, rRNA inh HTS -2, S100A4 inh HTS 3, ARNT TACC3 PPI 2 and ERAP1 HTS inh 1.
`CN(C)CC(=O)N1CC2(C1)[C@H](c1ccccc1)[C@@H](CO)N2S(C)(=O)=O` gave PGC1a acetyl inh 8, CASP6 VEID inh 0, rRNA inh HTS 2, S100A4 inh HTS -2 and ERAP1 HTS inh 2.
Cc1cc(=O)oc(C)c1C(=O)NNC(=O)C1(C)CC1Br (stereo not drawn) was read as PGC1a acetyl inh 11, CASP6 VEID inh -1, rRNA inh HTS 6 and S100A4 inh HTS 1.
Screening O=C(CSC1=NNC(c2ccccn2)S1)Nc1ccccc1 (stereo not drawn) returned PGC1a acetyl inh 1, CASP6 VEID inh 0, rRNA inh HTS -19*, S100A4 inh HTS 0, ARNT TACC3 PPI 58* and AlphaScreen ctr 6.4µM*.
O=C(NCC[C@H]1CC[C@H](NS(=O)(=O)Cc2ccccc2)[C@H](CO)O1)C1CCOCC1 was read as PGC1a acetyl inh -5, CASP6 VEID inh 0, rRNA inh HTS 6, S100A4 inh HTS 6, ARNT TACC3 PPI -3 and ERAP1 HTS inh 2.
For CCC1CCCCN1S(=O)(=O)c1ccc(NC(=O)CSc2ncccc2C(=O)O)cc1 (stereo not drawn) the results were PGC1a acetyl inh -5, ARNT TACC3 PPI 44* and AlphaScreen ctr 14µM*.
`O=S(=O)(N[C@@H]1CCCN(Cc2ccc(OCCO)cc2)C1)c1ccc2ccccc2c1` gave CASP6 VEID inh 0, S100A4 inh HTS -2, ARNT TACC3 PPI 9 and ERAP1 HTS inh -4.
Screening C[C@]12CC[C@H](O)CC1=CCC1C2CC[C@@]2(C)C1CC[C@@H]2NC(=O)[C@@H](N)Cc1cnc[nH]1 (stereo partly drawn) returned PGC1a acetyl inh 12, CASP6 VEID inh 1, rRNA inh HTS 3, S100A4 inh HTS -5, ARNT TACC3 PPI 62*, ERAP1 HTS inh -3 and AlphaScreen ctr -12%.
`CC(=O)NC(c1ccc2ccccc2c1)c1ccc2cccnc2c1O` (stereo not drawn) gave CASP6 VEID inh -3, rRNA inh HTS -15, S100A4 inh HTS -4, ARNT TACC3 PPI 62*, ERAP1 HTS inh -2 and AlphaScreen ctr 15µM*.
For C#CCOCCOCCOCCNc1nc(N2CCN(C(=O)[C@H](CCC(=O)O)n3cc([C@@H](N)CCCCN)nn3)CC2)nc(N2CCN(C(=O)[C@H](CCCCN)n3cc([C@@H](N)CC(N)=O)nn3)CC2)n1 the results were PGC1a acetyl inh 22, CASP6 VEID inh -190, rRNA inh HTS 7, S100A4 inh HTS 2, ARNT TACC3 PPI 51*, ERAP1 HTS inh -4 and AlphaScreen ctr -4%.
Cc1cc2c(NC(=O)CC(C)(C)CC(=O)O)cccc2nn1 was read as PGC1a acetyl inh 2, CASP6 VEID inh 12, rRNA inh HTS 24, S100A4 inh HTS -4, ARNT TACC3 PPI 27*, ERAP1 HTS inh 6 and AlphaScreen ctr -10%.
Screening Cc1cccc(C(=O)Nc2nnc(-c3ccco3)o2)c1 returned CASP6 VEID inh 2, rRNA inh HTS -52, S100A4 inh HTS -5, ARNT TACC3 PPI 56*, ERAP1 HTS inh 0 and AlphaScreen ctr -35%.
`Cc1ccc(S(=O)(=O)Nc2ccc3c(c2)C(=O)N([C@@H](C)CO)C[C@H](C)[C@@H](CN(C)CC2CCCCC2)OCCCC[C@H](C)O3)cc1` gave PGC1a acetyl inh -1, CASP6 VEID inh 1, rRNA inh HTS -24, S100A4 inh HTS -2, ARNT TACC3 PPI -1 and ERAP1 HTS inh 2.
For CCCCC(=O)NC(c1ccc(N(C)C)cc1)c1ccc2cccnc2c1O (stereo not drawn) the results were PGC1a acetyl inh -4, CASP6 VEID inh -3, rRNA inh HTS -14, S100A4 inh HTS -2, ARNT TACC3 PPI 60*, ERAP1 HTS inh -1 and AlphaScreen ctr 11µM*.
For c1ccc(-c2nnc(-c3ccccn3)nc2N2CCC(c3ccccc3)C2)cc1 (stereo not drawn) the results were AlphaScreen ctr 4.8µM*.
